The values that follow come from ChEMBL document CHEMBL4152382, “Discovery of Tarantula Venom-Derived NaV1.7-Inhibitory JzTx-V Peptide 5-Br-Trp24 Analogue AM-6120 with Systemic Block of Histamine-Induced Pruritis” (J Med Chem, 2018).

Series [1] can be described thus: Plasma concentration in C57/BL6 mouse model of histamine-induced pruritis at 2 mg/kg, sc. In kind it is ADME, organism-based. Particulars: in vivo. The procedure, abridged: (§1)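 Dosing was 2 h before an intradermal nape injection of histamine (8.15 mM, 100 μL). Scratching was videorecorded for 15 min by blinded experimenters, and peptide plasma concentrations were analysed from the same study.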

Series [2] is described as follows: AUCt in C57/BL6 mouse at 2 mg/kg, sc by LC-MS/MS analysis. The class given is ADME, organism-based. Particulars: in vivo. The procedure, abridged:
(§2)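 Male C57Bl/6 mice, n = 3 per time point, given a single 2 mg/kg subcutaneous dose. Plasma levels were quantified by LC-MS/MS over time, and pharmacokinetic parameters were derived from the plasma profiles. Data are reported as mean ± SEM for each time point.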

For series [3], the system named is Mus musculus. Nature of the series: In vivo inhibition of Nav1.7 in C57/BL6 mouse model of histamine-induced pruritis assessed as reduction in scratching bouts at 1 mg/kg, sc dosed 2 hrs before histamine challenge and measured for 15 mins relative to control. In kind it is functional. The method, boiled down: (§3)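 Male C57Bl/6 mice aged 8–10 weeks; nape shaved under 3% isoflurane the day before, with 15 min chamber acclimation. Peptide given sc 2 h before intradermal histamine dichloride (8.15 mM, 100 μL); vehicle was PBS with 1% MSA. Scratch bouts video-recorded for 15 min, blinded scoring; n = 8–10 per group; one-way ANOVA with Dunnett's test versus vehicle.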

Series [4] in a line: Ratio of plasma concentration in C57/BL6 mouse model of histamine-induced pruritis at 1 mg/kg, sc to IC50 for Nav1.7 in C57/BL6 mouse DRG neurons by whole cell manual patch clamp assay. In kind it is ADME, organism-based. As to conditions: in vivo.
The test system of series [5] is Mus musculus. Nature of the series: In vivo inhibition of Nav1.7 in C57/BL6 mouse model of histamine-induced pruritis assessed as reduction in scratching bouts at 2 mg/kg, sc dosed 2 hrs before histamine challenge and measured for 15 mins relative to control. The class given is functional. The method, boiled down: as §3
The target of series [6] is T1, Sodium channel protein type 9 subunit alpha (Mus musculus, UniProt Q62205). Kind of series: Inhibition of mouse Nav1.7 expressed in HEK293 cells after 10 mins by patchxpress-based electrophysiology. In kind it is cell-based.
A short description of series [7]: MRT in C57/BL6 mouse at 2 mg/kg, sc by LC-MS/MS analysis. The class given is ADME, organism-based. As to conditions: in vivo. The procedure, abridged: as §2
Series [8] can be described thus: Tmax in C57/BL6 mouse at 2 mg/kg, sc by LC-MS/MS analysis. In kind it is ADME, organism-based. As to conditions: in vivo. The procedure, abridged: as §2
The target in series [9] is Sodium channel protein type 4 subunit alpha (Homo sapiens, UniProt P35499). Kind of series: Inhibition of human Nav1.4 expressed in HEK293 cells at holding potential of -125 mV […] by patchxpress-based electrophysiology assay. The class given is cell-based.
Series [10] addresses Sodium channel protein type 9 subunit alpha (Homo sapiens, UniProt Q15858). Nature of the series: Inhibition of human Nav1.7 expressed in HEK293 cells at holding potential of -125 mV […] by patchxpress-based electrophysiology assay. In kind it is cell-based.
The nature of series [11]: Cmax in C57/BL6 mouse at 2 mg/kg, sc by LC-MS/MS analysis. Particulars: in vivo. The arrangement: dose 2 mg/kg, route subcutaneous. The class given is ADME, organism-based. The method, boiled down:
as §2

Series [12] can be described thus: Plasma concentration in C57/BL6 mouse model of histamine-induced pruritis at 1 mg/kg, sc. As to conditions: in vivo. The class given is ADME, organism-based. The method, boiled down: as §1
The test system of series [13] is Mus musculus. Nature of the series: In vivo inhibition of Nav1.7 in C57/BL6 mouse model of histamine-induced pruritis assessed as reduction in scratching bouts at 0.5 mg/kg, sc dosed 2 hrs before histamine challenge and measured for 15 mins relative to control. The class given is functional. The method, boiled down: as §3
Series [14] has as its system Mus musculus. Kind of series: Toxicity in C57/BL6 mouse assessed as effect on locomotor activity at 2 mg/kg, sc by open field assay. The class given is organism-based. Particulars: in vivo.
A short description of series [15]: Plasma concentration in C57/BL6 mouse model of histamine-induced pruritis at 0.5 mg/kg, sc. The class given is ADME, organism-based. Particulars: in vivo. The procedure, abridged:
as §1

The target in series [16] is T1, Sodium channel protein type 9 subunit alpha. Kind of series: Inhibition of Nav1.7 in C57/BL6 mouse DRG neurons assessed as reduction in TTX sensitive sodium channel-mediated currents by whole cell manual patch clamp assay. (In general: Patch clamp records ionic current or voltage across a cell membrane.)
Series [17] concerns the target Sodium channel protein type 10 subunit alpha (Homo sapiens, UniProt Q9Y5Y9). Kind of series: Inhibition of human Nav1.8 expressed in HEK293 cells after 10 mins by patchxpress-based electrophysiology. The class given is cell-based.
The target of series [18] is Sodium channel protein type 5 subunit alpha (Homo sapiens, UniProt Q14524). Kind of series: Inhibition of human Nav1.5 expressed in HEK293 cells at holding potential of […] after 10 mins by patchxpress-based electrophysiology assay. In kind it is cell-based.
The nature of series [19]: Ratio of plasma concentration in C57/BL6 mouse model of histamine-induced pruritis at 2 mg/kg, sc to IC50 for Nav1.7 in C57/BL6 mouse DRG neurons by whole cell manual patch clamp assay. In kind it is ADME, organism-based. Particulars: in vivo.
A short description of series [20]: Apparent […] clearance in C57/BL6 mouse at 2 mg/kg, sc by LC-MS/MS analysis. The class given is ADME, organism-based. As to conditions: in vivo. The method, boiled down: as §2
Series [21] is described as follows: Ratio of plasma concentration in C57/BL6 mouse model of histamine-induced pruritis at 0.5 mg/kg, sc to IC50 for Nav1.7 in C57/BL6 mouse DRG neurons by whole cell manual patch clamp assay. The class given is ADME, organism-based. Particulars: in vivo.
Series [22] is described as follows: Plasma concentration in C57/BL6 mouse at 2 mg/kg, sc after 30 mins by LC-MS/MS analysis. In kind it is ADME, organism-based. As to conditions: in vivo, 0.5 h. The method, boiled down:
as §2

Series [23] concerns Mus musculus. Nature of the series: Volume of distribution at steady state in C57/BL6 mouse at 2 mg/kg, sc by LC-MS/MS analysis. Particulars: in vivo. The class given is ADME, organism-based. The method, boiled down:
as §2

Series [24] deals with Sodium channel protein type 8 subunit alpha (Homo sapiens, UniProt Q9UQD0). Kind of series: Inhibition of human Nav1.6 expressed in HEK293 cells at holding potential of -125 mV […] by patchxpress-based electrophysiology assay. In kind it is cell-based.
A short description of series [25]: Inhibition of TTX-resistant sodium channel-mediated currents in C57/BL6 mouse DRG neurons by whole cell manual patch clamp assay. Particulars: C57/BL6, DRG neuron.
A short description of series [26]: Half life in C57/BL6 mouse at 2 mg/kg, sc by LC-MS/MS analysis. In kind it is ADME, organism-based. As to conditions: in vivo. The procedure, abridged:
as §2

Series [27] concerns Mus musculus. Kind of series: Toxicity in C57/BL6 mouse assessed as effect on locomotor activity at 1 mg/kg, sc by open field assay. The class given is organism-based. Particulars: in vivo.

Active and inactive are the calls of the source.

T1 sequence (Q62205 whole entry): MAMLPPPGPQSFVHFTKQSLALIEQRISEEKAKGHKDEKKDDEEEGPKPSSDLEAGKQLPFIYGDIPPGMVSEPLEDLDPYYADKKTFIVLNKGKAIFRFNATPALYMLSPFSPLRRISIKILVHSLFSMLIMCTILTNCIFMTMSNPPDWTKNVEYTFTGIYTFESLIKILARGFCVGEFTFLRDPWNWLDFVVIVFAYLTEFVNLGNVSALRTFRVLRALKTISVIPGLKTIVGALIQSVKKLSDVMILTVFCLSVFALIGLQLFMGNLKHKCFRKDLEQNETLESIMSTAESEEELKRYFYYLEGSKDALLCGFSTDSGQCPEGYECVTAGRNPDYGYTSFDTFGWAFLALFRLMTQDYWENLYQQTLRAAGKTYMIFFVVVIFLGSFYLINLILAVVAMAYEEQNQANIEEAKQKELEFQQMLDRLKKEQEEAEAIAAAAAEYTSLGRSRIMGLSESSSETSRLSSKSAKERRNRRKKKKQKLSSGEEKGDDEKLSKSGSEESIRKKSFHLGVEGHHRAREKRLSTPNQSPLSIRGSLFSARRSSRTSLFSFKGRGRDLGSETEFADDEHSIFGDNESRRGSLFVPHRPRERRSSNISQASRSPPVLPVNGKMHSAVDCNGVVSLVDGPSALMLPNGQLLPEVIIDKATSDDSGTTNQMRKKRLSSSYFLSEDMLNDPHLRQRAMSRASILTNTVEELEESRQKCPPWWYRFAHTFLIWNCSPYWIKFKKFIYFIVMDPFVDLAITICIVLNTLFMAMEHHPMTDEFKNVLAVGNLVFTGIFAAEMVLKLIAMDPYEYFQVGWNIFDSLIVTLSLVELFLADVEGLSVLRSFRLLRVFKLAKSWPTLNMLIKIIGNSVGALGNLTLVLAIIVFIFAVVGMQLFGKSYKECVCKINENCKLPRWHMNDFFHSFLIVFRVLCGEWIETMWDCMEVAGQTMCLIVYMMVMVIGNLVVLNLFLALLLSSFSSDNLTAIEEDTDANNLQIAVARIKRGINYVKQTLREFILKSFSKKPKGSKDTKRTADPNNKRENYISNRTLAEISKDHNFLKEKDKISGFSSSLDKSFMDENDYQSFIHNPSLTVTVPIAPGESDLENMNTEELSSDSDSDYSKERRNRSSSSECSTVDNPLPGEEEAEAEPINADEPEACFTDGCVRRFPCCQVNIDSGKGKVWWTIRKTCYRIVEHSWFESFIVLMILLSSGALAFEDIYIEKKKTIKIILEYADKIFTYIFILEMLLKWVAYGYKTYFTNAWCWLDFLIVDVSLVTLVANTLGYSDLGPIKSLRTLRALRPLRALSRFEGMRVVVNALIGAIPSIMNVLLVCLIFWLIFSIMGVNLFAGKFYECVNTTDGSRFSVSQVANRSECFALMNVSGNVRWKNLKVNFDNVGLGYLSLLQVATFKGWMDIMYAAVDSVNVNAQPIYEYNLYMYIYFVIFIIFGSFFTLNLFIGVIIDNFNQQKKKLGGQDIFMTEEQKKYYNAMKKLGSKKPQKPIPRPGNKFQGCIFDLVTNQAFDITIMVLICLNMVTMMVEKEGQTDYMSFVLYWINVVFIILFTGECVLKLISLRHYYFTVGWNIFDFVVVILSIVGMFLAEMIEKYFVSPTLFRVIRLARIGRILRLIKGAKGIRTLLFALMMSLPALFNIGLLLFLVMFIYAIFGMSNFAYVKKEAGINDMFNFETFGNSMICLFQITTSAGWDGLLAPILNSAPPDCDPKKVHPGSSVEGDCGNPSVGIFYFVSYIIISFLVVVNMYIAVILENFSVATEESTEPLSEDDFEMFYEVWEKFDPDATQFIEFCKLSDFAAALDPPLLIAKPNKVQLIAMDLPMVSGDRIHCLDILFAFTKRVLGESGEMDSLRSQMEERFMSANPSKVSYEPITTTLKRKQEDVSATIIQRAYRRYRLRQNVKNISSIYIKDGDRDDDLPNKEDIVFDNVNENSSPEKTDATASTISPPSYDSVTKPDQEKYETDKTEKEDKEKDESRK
Chain of Sodium channel protein type 10 subunit alpha (Q9Y5Y9 whole entry): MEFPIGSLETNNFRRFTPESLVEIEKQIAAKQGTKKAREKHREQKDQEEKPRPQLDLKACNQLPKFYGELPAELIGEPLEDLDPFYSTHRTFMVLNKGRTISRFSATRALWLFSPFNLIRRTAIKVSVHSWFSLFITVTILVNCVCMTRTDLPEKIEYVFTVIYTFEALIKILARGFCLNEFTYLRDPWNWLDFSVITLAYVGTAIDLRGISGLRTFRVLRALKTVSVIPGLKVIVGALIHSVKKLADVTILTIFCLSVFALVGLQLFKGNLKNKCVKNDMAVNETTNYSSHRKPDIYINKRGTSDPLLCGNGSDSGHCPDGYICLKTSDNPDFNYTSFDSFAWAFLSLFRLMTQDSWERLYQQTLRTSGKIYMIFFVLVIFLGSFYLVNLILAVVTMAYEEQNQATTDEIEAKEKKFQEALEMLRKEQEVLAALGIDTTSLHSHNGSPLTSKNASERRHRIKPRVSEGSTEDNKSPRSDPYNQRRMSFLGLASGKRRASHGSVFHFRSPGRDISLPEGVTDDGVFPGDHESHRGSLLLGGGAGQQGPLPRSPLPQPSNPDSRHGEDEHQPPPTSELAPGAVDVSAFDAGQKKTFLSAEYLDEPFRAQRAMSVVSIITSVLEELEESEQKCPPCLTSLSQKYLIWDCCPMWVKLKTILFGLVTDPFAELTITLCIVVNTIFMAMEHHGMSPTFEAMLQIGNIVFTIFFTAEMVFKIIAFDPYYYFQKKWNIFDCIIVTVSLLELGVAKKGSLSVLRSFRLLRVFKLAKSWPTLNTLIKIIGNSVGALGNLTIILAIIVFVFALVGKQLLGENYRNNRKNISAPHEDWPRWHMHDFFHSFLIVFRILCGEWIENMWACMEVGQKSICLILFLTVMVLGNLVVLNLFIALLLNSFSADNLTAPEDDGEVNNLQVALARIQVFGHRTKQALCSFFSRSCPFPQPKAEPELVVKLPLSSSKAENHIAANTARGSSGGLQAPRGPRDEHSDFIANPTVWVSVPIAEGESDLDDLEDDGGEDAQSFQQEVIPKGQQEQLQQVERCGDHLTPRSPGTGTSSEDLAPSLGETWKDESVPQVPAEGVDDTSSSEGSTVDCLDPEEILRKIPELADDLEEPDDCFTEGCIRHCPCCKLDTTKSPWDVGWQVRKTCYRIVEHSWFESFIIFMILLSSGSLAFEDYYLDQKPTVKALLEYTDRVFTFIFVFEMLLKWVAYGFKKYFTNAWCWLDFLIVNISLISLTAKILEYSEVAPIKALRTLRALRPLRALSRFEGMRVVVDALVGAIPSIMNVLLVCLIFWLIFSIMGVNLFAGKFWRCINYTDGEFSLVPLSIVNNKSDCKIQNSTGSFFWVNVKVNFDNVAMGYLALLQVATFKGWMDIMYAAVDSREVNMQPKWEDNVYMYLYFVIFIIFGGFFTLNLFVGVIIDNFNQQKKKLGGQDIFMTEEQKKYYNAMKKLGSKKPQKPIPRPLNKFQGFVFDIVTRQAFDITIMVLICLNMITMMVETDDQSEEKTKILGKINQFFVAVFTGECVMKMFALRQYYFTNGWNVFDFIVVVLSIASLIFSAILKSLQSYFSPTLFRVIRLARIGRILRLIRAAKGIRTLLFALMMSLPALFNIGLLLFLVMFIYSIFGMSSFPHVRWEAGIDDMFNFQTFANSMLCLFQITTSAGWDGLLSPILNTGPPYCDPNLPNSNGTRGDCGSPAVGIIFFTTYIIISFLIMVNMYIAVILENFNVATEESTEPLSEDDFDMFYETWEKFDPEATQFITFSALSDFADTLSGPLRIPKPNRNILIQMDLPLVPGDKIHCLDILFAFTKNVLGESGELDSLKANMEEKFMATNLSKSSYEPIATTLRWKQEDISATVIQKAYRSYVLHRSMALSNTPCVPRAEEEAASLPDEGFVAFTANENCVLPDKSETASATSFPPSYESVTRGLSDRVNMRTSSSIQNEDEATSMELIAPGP

On to `C#CC[C@H](NC(=O)[C@@H](N)CCC(=O)O)C(=O)N[C@H]1CSSC[C@@H]2NC(=O)[C@@H]3CSSC[C@@H](C(=O)N[C@@H](CCCNC(=N)N)C(=O)N[C@@H](CCCCN)C(=O)N[C@@H](CCC(=O)O)C(=O)N[C@H](C(N)=O)[C@@H](C)CC)NC(=O)[C@H](Cc4c[nH]c5ccc(Br)cc45)NC(=O)[C@H](CC(C)C)NC(=O)[C@H](CCCCN)NC(=O)[C@H](CSSC[C@H](NC(=O)[C@H]([C@@H](C)O)NC(=O)[C@H](Cc4c[nH]c5ccccc45)NC(=O)[C@H](CCCC)NC(=O)[C@H](Cc4c[nH]c5ccccc45)NC(=O)[C@H](CCCCN)NC(=O)[C@H](CCC(N)=O)NC1=O)C(=O)N[C@@H](CC(=O)O)C(=O)N[C@@H](CO)C(=O)N[C@@H](C)C(=O)N[C@@H](CCCNC(=N)N)C(=O)N[C@@H](C)C(=O)N3)NC(=O)[C@H](CCCNC(=N)N)NC(=O)[C@H](CC(C)C)NC(=O)CNC(=O)[C@H](CCC(=O)O)NC2=O`, for which the concentration in series [1] is 535 nM; in series [12], 300 nM; in series [15], 122 nM. Moreover, the AUC(0-t) in series [2] was determined as 4.5 µM·h. Besides, in the series with Mus musculus [3], the inhibition in vivo at 1 mg/kg stood at 22.5%. For the same compound, the Ratio came to 59 in [4], 105 in series [19] and 24 in series [21]. Further, the inhibition in vivo at 2 mg/kg in the series with Mus musculus [5] is 88.9%. Besides, the IC50 in series [6] was 5.4 nM; in [9], 104 nM; in [10], 0.8 nM; in [16] it was 5.1 nM; in series [17], more than 1000 nM; in [18], 6640 nM. The IC50 is 104 nM in series [24] and more than 10000 nM in [25]. In [7], this compound registered an MRT of 3.7 h. In addition, in series [8], the Tmax is 0.5 h. This compound also came in with a Cmax in [11] of 1480 nM. Also, the inhibition in vivo at 0.5 mg/kg in the series on Mus musculus [13] is 7.3%. Further, the Activity result with Mus musculus [14] was “Non-Toxic”. For the same compound, the CL/F in series [20] was 2 mL/min/kg. The Drug uptake result in [22] is given as “Active”. The compound further came in with a Vdss in the series on Mus musculus [23] of 0.444 L/kg. For the same compound, the half-life in [26] is 4.95 h.
With `C#CC[C@H](N)C(=O)N[C@@H](Cc1ccc(O)cc1)C(=O)N[C@H]1CSSC[C@@H]2NC(=O)[C@@H]3CSSC[C@@H](C(=O)N[C@@H](CCCNC(=N)N)C(=O)N[C@@H](CCCCN)C(=O)N[C@@H](CCC(=O)O)C(=O)N[C@H](C(N)=O)[C@@H](C)CC)NC(=O)[C@H](Cc4c[nH]c5ccccc45)NC(=O)[C@H](CC(C)C)NC(=O)[C@H](CCCCN)NC(=O)[C@H](CSSC[C@H](NC(=O)[C@H]([C@@H](C)O)NC(=O)[C@H](Cc4c[nH]c5ccccc45)NC(=O)[C@H](CCCC)NC(=O)[C@H](Cc4c[nH]c5ccccc45)NC(=O)[C@H](CCCCN)NC(=O)[C@H](CCC(N)=O)NC1=O)C(=O)N[C@@H](CC(=O)O)C(=O)N[C@@H](CO)C(=O)N[C@@H](CCCCN)C(=O)N[C@@H](CCCNC(=N)N)C(=O)N[C@@H](C)C(=O)N3)NC(=O)[C@H](CCCNC(=N)N)NC(=O)[C@H](CC(C)C)NC(=O)CNC(=O)[C@H](CCC(=O)O)NC2=O`, the Activity entry with Mus musculus [27] was “Non-Toxic”. In addition, the outcome in the series on Mus musculus [3] was inactive. The Ratio in series [4] was 6.5. Also, the IC50 was 0.5 nM in [10], 9 nM in [16], more than 1000 nM in [17] and 3070 nM in [18].

A word on the AUC(0-t): it is exposure summed from dosing to a finite time, without extrapolation to infinity. A lower AUC(0-t) goes with low exposure. The term inhibition in vivo denotes the relative decrease from the control value, in per cent. By IC50 is commonly meant the midpoint of a concentration-inhibition curve. A word on the MRT: it is the average time that molecules of a dose stay in the body. Usually Tmax stands for the time from dosing to the highest level. Usually Cmax stands for the highest concentration seen after dosing. What is called CL/F is clearance divided by bioavailability, as obtained after extravascular dosing. Usually half-life stands for the time needed for the level to fall by half in the phase considered. Higher therefore signals slow decline.
